Test results taken from ChEMBL document CHEMBL1944609, “Niphatenones, glycerol ethers from the sponge Niphates digitalis block androgen receptor transcriptional activity in prostate cancer cells: structure elucidation, synthesis, and biological activity” (J Med Chem, 2012).
Activity calls are given as the source filed them. The calls are words filed in the database; no cut-off is given here.

Tests used:
[1] = biological target: T1, Androgen receptor (Homo sapiens) (UniProt P10275); experiment: Antagonist activity at androgen receptor in human LNCAP cells transfected with p6.1-luciferase assessed as inhibition of R1881-induced transcriptional activity at 7 uM pretreated 1 hr prior to R1881 addition measured after 48 hrs by luciferase reporter gene assay; type: functional, cell-based
T1 sequence (whole entry): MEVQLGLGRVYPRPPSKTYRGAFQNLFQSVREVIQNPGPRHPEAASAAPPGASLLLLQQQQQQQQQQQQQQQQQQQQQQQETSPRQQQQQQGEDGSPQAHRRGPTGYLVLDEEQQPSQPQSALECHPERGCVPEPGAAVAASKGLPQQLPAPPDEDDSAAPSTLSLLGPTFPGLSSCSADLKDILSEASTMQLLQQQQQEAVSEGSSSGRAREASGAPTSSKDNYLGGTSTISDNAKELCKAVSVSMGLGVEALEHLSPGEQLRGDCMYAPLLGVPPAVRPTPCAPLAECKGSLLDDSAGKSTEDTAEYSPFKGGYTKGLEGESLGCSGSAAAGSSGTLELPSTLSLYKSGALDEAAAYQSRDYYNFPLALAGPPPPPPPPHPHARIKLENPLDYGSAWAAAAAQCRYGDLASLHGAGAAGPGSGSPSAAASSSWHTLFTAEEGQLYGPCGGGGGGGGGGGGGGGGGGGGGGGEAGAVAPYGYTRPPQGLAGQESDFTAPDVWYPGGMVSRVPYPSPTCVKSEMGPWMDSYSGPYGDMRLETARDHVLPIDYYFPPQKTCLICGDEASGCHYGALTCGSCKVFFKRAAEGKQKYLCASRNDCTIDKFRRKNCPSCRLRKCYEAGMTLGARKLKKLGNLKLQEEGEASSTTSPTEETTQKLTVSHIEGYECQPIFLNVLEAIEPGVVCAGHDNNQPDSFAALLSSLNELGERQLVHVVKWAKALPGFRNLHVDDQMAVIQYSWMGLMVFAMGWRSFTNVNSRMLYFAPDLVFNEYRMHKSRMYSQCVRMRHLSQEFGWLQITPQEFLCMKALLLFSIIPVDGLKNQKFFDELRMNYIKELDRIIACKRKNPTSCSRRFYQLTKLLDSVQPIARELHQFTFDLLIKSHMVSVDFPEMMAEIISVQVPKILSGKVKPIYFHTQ
How it was run: (§1)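 LNCaP cells were transfected using lipofectin in serum-free, phenol red-free medium with PSA (6.1 kb) luciferase (0.5 μg/well) plus empty vector (1 μg/well) for 24 h. Cells were then given a 1 h compound pretreatment before R1881 was added. After 48 h, luciferase was read and normalized to Bradford protein, expressed as % of the R1881 + DMSO vehicle maximum. Data are mean ± SD of three experiments, each in triplicate.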

[2] = biological target: T1, Androgen receptor (Homo sapiens); experiment: Antagonist activity at androgen receptor in human LNCAP cells transfected with p6.1-luciferase assessed as inhibition of R1881-induced transcriptional activity at 3.5 uM pretreated 1 hr prior to R1881 addition measured after 48 hrs by luciferase reporter gene assay; type: functional, cell-based; how it was run: as §1
LNCaP = experiment: Antiproliferative activity against R1881-stimulated human LNCAP cells expressing androgen receptor at 14 uM treated 1 hr before R1881 addition measured after 72 hrs by BrdU incorporation assay; type: functional, cell-based
How it was run: (§2)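 LNCaP cells were seeded for 24 h in phenol red-free RPMI 1640 with 0.5% FBS and penicillin/streptomycin, then pretreated for 1 h before 0.1 nM R1881. After 72 h, BrdU was added for 2 h, then cells were fixed and incubated with anti-BrdU-POD for 1.5 h; absorbance was read at 570 nm. Data are mean ± SD of three experiments, 6 technical replicates each, analyzed by Student's t test versus R1881.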

PC-3 = experiment: Antiproliferative activity against androgen receptor deficient human PC3 cells at 14 uM after 24 hrs by BrdU incorporation assay; type: functional, cell-based
How it was run: as §2, with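 “PC3” for “LNCaP”, “red DMEM” for “red-free RPMI 1640”, “5%” for “0.5%”, “and cultured 24 h.” for “before 0.1 nM R1881. After 72 h,”, “test.” for “test versus R1881.”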

[3] = biological target: T1, Androgen receptor (Homo sapiens); experiment: Binding affinity to AF1 region of N-terminus domain androgen receptor at 20 uM after 50 mins by coomassine blue staining based SDS-PAGE analysis
How it was run: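 Recombinant AR AF1 (purified by Ni2+-agarose, then size exclusion) at 10 μM was incubated on ice for 50 min with 20 μM alkyne probe in DMSO, or DMSO alone. The reaction was then diluted in half and click-labeled with 10 μM fluorescein azide, 0.1 mM ascorbate and 0.1 mM Cu(II)-TBTA for 30–40 min at RT. Labeling of the AF1 band was read as fluorescence on SDS-PAGE.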

SMILES	inhibition [1]	also measured
CCCCCCCCCCC/C=C/C(=O)CCCCOC[C@H](O)CO	Active	–
CCCCCCCCCCCCCCCCCC(=O)/C=C/CCCOC[C@H](O)CO	–	inhibition [2]: Active
CCCCCCCCCCCCC(=O)/C=C/CCCCC[C@H](O)CO	Active	–
CCCCCCCCCCCCC(=O)/C=C/CCCOC[C@H](O)CO	Active	Activity (LNCaP): Active; Activity (PC-3): inactive
CCCCCCCCCCCCC(=O)/C=C/CCCOC[C@@H](O)COCCOCCOCCO	Active	–
CC(=O)/C=C/CCCOC[C@H](O)CO	inactive	–
CCCCCCCCCCCCC(=O)/C=C/CCCOC[C@@H]1COC(C)(C)O1	Active	–

Now from value to compound, other results behind:

inhibition [1]	SMILES	also measured
Active	CCCCCCCCCCCCC(=O)/C=C/CCCOC[C@H]1CO1	–
50%	CCCCCCCCCCCCC(=O)/C=C/CCCOC[C@@H](O)CO	Activity (LNCaP): Active; Activity (PC-3): inactive
Active	CCCCCCCCCCCCC(=O)/C=C/CCCOC[C@@H](O)CCl	–
Active	CCCCCCCCCCCCC(=O)CCCCCOC[C@H](O)CO	–
inactive	CCCCCCCCCCC/C=C/C(=O)CCCCOC[C@@H](O)CO	–
Active	C#CCOC[C@@H](O)COCCC/C=C/C(=O)CCCCCCCCCCCC	Activity [3]: Active
